Measurements from the EternaBench riboswitch data.

System: MS2 coat protein
Test: apparent Kd, MS2 coat protein; higher = weaker binding; RNA-MaP array; FMN 200 µM where present
How it was run: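 The titrant was SNAP-549-labelled MS2 coat protein, run from 0.7 or 1.5 nM in doubling steps to 3 µM. It was applied to designs transcribed by stalled E. coli RNA polymerase on Illumina sequencing-chip clusters, without ligand first and then with constant ligand, in 100 mM Tris-HCl pH 7.5, 80 mM KCl, 4 mM MgCl2, BSA, DTT, yeast tRNA and Tween-20. The apparent Kd is the median of filtered per-cluster binding-curve fits, with green signal normalised to red-channel RNA signal and control-cluster median Fmax.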

[1] = designed as: ON switch for flavin mononucleotide, no ligand
[2] = ligand present: flavin mononucleotide, designed as: ON switch for flavin mononucleotide
[3] = designed as: OFF switch for flavin mononucleotide, no ligand
[4] = ligand present: flavin mononucleotide, designed as: OFF switch for flavin mononucleotide

| Sequence | apparent Kd [1] [nM] | apparent Kd [2] [nM] | apparent Kd [3] [nM] | apparent Kd [4] [nM] |
| --- | --- | --- | --- | --- |
| CACGGCGCAUGAGGAUAUCAGGGCGACCUUUCGACAUGAGGAUCACCCAUGUAAUCUACUCGGCGUGAGAAGGCAUGACAGCCA | 286 | 136 |  |  |
| UGAACCCAUGUUAGGAUAUCAGGCCGAGGAAGUUCUGAGAAGGGACAUGAGGAUCACCCAUGUAUAAAAGAAAC |  |  | 70.6 | 41.8 |
| CCUCAGUAAGGAUAUCAGCUUAUGGAGUUGGUAAUGAGAGCUGAGAAGGUACAUGAGGAUCACCCAUGUUAGUU |  |  | 27.7 | 73.7 |
| GCGUCAGAAUUAAUUGUGACAUACAGAAGGCAAAAGUUAAGAUCAGACAUGAGGAUCACCCAUGUUGAGGAUAUGUAGAGAAUC |  |  | 10.4 | 8.72 |
| UACUUGUCAGGAUAUCUUACAUUUGCAUUAUAGCAACUCUUGGAGAAGGGACAUGAGGAUCACCCAUGUUUGGU |  |  | 70.8 | 317 |
| GGGUGACAUGAGGAUCACCCAUGUCAGGAUAUGAUACUAUGUACUUCGGUACAUAGUAUCAGAAGGGACAUAAA |  |  | 104 | 27.1 |
| AGUUAGAUAGCGAUAUGAUCGAGAGAUCAUGUCGCUAAGUUUAGAAGGACAUGAGGAUCACCCAUGUAGGAUAUGGGAGUAGAA | 149 | 53.9 |  |  |
| CAAAAGUAUAACAAUUUCGAGGCACAGGAUAUGAGUGUGCACAUGAGGAUCACCCAUGUUAUAACUUAGAAGGGUGACCAUUGC | 265 | 443 |  |  |
| UAUAUAUAGUAAGGAUAUGUAUUAAUUUUAUUAACAGAAGGUACUGACAUGAGGAUCACCCAUGUUUUAGUGUGGGCAUGUAGA |  |  | 84.2 | 149 |
| GAUAUGGGAGGAUAUGCAUAGAUAAAGAAACAUGUUCAACCACAUGAGGAUCACCCAUGUAGAAGGCCCAUAUC |  |  | 31.9 | 147 |
| CUAGACAUAUCAGGAUAUCAUCGCGUGGAUUAACCCUGUGAUUACAUGAGGAUCACCCAUGUGCUUGAGAAGGGAUUACUAUUU |  |  | 35.7 | 145 |
| UAUAUUAACAAGAAGGCUAACAUGAGGAUCACCCAUGUUGUACAUGGAUAUAGAGGAUAUUGCUAAUAAUUAUUUAUCAUAAUU |  |  | 20.4 | 18.3 |
| AAGUCACGAAUAAUAAUAAGAUCUACAUGAGGAUCACCCAUGUAGGAUAUGCAGUGGAAUACACUGCAGAAGGACAUACGUGAC |  |  | 14.1 | 16.7 |
| GUUUUUCCUCAUGUACAUGAGGAACAUGAGGAUCACCCAUGUAGAAGGAUUUCCCUUAAAUUAAAAUAGGAUAUACAUAUAUUU |  |  | 88.6 | 58.9 |
| CCUAAGGACACAGGAUAUAGCGUCGUGGCUGGGCUCCAACGGCGAGCGGCGCUAGAAGGGUGACCACAUGAGGAUCACCCAUGU | 522 | 150 |  |  |
| UAAAAGCUAGGAUAUACAUGAGGAUCACCCAUGUCACGGGUCCACUCAUCCUAUACGUGUAGAAGGAGCGACCC |  |  |  | 19.2 |
| AACAAGUCAGGAUAUCAUACUAAUCACUUGCUUUAAAUGUAUGAGAAGGGACAUGAGGAUCACCCAUGUAAAGA |  |  | 32.5 | 35.9 |
| UGGUACAUCGGAGGAUAUCAUGUGAAAACAUGAGGAUCACCCAUGUCGAUGGAGACAUCGGAGAUUGAGAAGGCCGAUGUACCU | 1470 | 49.9 |  |  |
| UCUCGUUUCGCAGGAUAUGCUGGUCGGUAAUAUACCGGCCACAUGAGGAUCACCCAUGUGCCACAGCAGAAGGGUGACACUAGA | 634 | 65.7 |  |  |
| UGUGUGAGACAGGAUAUGCCGGUUGUAUUGCUGGUAGAAGGGUCUACAUGAGGAUCACCCAUGUGGCCGGUUGG |  |  | 18.6 | 23.2 |
| UUUUACAUAGGAUAUAGUUUCUUUUACAUGAGGAUCACCCAUGUUUCUCUUCUCUCUCUUCUAGAAGGAUGUUUCU |  |  | 34.8 | 31.4 |
| CGUAUGUCAGGAUAUGUGUAUGCCGGUCAGGGCGAGCGGCAGCAGAAGGGACAUGAGGAUCACCCAUGUUCGGG |  |  | 59.6 | 116 |
| CCGGAAAGGAAGGAUAUGCUAGACGAUAGUCUAGCAGAAGGUCCUACAUGAGGAUCACCCAUGUGUCCUACCGG |  |  | 45.2 | 54.4 |
| AUCGUGUUAGGAUAUACACGUCGCUGGGUAGCUAGCGAUGGGUAGAAGGAACAUGAGGAUCACCCAUGUUCGGG |  |  | 178 | 188 |

| Sequence | apparent Kd [1] [nM] | apparent Kd [2] [nM] | apparent Kd [3] [nM] | apparent Kd [4] [nM] |
| --- | --- | --- | --- | --- |
| GAGAAGUCAGGAUAUGCAUGGCGGGACUUGCGUCGUGGCGUGCAGAAGGGACAUGAGGAUCACCCAUGUAAAGA |  |  | 53 | 49 |
| AGCUGUGGCCGAGGAUAUACAUCCUUUAUAAAACCGAAAUAUAAUCGGACAUGAGGAUCACCCAUGUAGAAGGCGGUCUCAGCA |  |  | 51.4 | 702 |
| GCUAAACAUGAGGAUCACCCAUGUACCGAUCACUAAGGAUAUGGGCGAAUAACGGCUCGGCCAGAAGGUAGAGAUG | 66.9 | 81.8 |  |  |
| GAAUAAUUGAUCCUUUUUUAUUACAUGAGGAUCACCCAUGUGCAGGAUAUCGAGAGUUUUAGAUUCGAGAAGGGCAAGAACUGU |  |  | 905 | 629 |
| UCCUACAUCGGAGGAUAUCAUGUGUAAACAUGAGGAUCACCCAUGUCGUACGAUAGUACGGAGAUUGAGAAGGCCGAUGUAGGU | 93.9 | 17.3 |  |  |
| AAUAGUACAGGAUAUACAUGAGGAUCACCCAUGUGAAAAUUAAGUGGCGUACCACAAAGUAGAAGGGUACUGGA |  |  | 22.8 | 71.4 |
| GCAACGCCUGACAUGAGGAUCACCCAUGUUAGAUUGUUAUGUCAGGAUAUUGUCUCGAAACGAGACGAGAAGGGAUAUGUUGCU | 1110 | 39 |  |  |
| CUCAUGUCAGGAUAUCAGUAGUAAAAAAAAAAAAUUACUACUGAGAAGGGACAUGAGGAUCACCCAUGUCACUU |  |  | 27.1 | 28.7 |
| GGAUAGGACAGAGGAUAUAAGUGCUAGAGAUACUAGCAAAAUUUCCUCACAUGAGGAUCACCCAUGUAGAAGGCUGUCCUAUCG |  |  | 5.71 | 11.3 |
| UAUAUUUAUGUAGGAUAUGGUAUAUAAAAUAUACCAGAAGGACAUGAGGAUCACCCAUGUAUGAAAUUCCAUAAUUGCCGUGUA |  |  | 12.7 | 14.8 |
| GUGCCUAACUAGAAGGCCGUAUGCAAAGCAUACGGAGGAUAUGGGUUCCGGAAACGGACAUGAGGAUCACCCAUGUGGCACAAA | 80.4 | 10.6 |  |  |
| CGAACCAUGUAGAAGGCUGUCUUAAAAUAGGACAGAGGAUAUACAUGAGGAUCACCCAUGUACUCCUUUAAAAGGUUCGAAAUA |  |  |  | 7.03 |
| GGUACCAUCACAGGAUAUGCUUUUCUUUGGGAAGCAGAAGGGUGUAACAUGAGGAUCACCCAUGUGGUACCAGGGCGUGAGCCC | 170 | 14.8 |  |  |
| CCCAUCGCAUGAGGAUAUGGUCAGGUUUCCUGACCAGAAGGCAUGUCAUAAGACAUGAGGAUCACCCAUGUAGUUAAGAUGGGA | 672 | 47.5 |  |  |
| UUCUUACAUGAGGAUCACCCAUGUCAGGAUAUCUCCACACUGCGCUUGCGCAGUGUAUAGAGAAGGGACAGGCU |  |  | 49.4 | 47.5 |
| UGAUAGGACAGAGGAUAUACGUGCUAGAGAUACUAGCAAAGUAUCUUGACAUGAGGAUCACCCAUGUAGAAGGCUGUCCUAUCU |  |  | 5.99 | 14.3 |
| GUAUCGUGAGGAUAUCCAAUAUAUGACAUGAGGAUCACCCAUGUUUCCACUCGUACCUCCGGAGAAGGCACAGUUU |  |  | 32.2 | 27.9 |
| UUUUAACAUGAGGAUCACCCAUGUGAGGAUAUCGAAAUUUAUAUUAAUAUUAUUUUAACGAGAAGGCACAUUUU |  |  | 76.7 | 84.2 |
| GGGCUGGGAGGAUAUUCAUUGGGAAACAUGAGGAUCACCCAUGUGAUAUAAGGGAAAUCCGGAGAAGGCUCGGUUC |  |  | 18.1 | 18.8 |
| AGGCAGCAAGGAUAUACAUAAUUCCUACAAGUCAGCAUAGGACAUGAGGAUCACCCAUGUAGAAGGUGCAAAGA |  |  | 24.1 | 46.3 |
| UAUUAACACGAAGGAUAUGGUUACAUGAGGAUCACCCAUGUAUGUAUAUUGAUCUAGAUUUUUAACCAGAAGGUCGUGAGUAAA |  |  | 50.8 | 72.2 |
| CGUAGGAUCCAGAAGGCAUGUACAUGAGGAUCACCCAUGUCAAUAGACAUGAGGAUAUGGAUCCUACGAAAAGUGCGAAAGCAC | 10.5 | 4.49 |  |  |
| UGUGAGAUGAUGUUAGAUAGGAGAACAUGAGGAUCACCCAUGUAGGAUAUUCAAAGACGAAGAUAGAAGAAGGACAUAGGUAUC |  |  | 30.3 | 78.2 |
| AUAAUUUUAUAUAUCAUUUUAAUCAGAAGGCAUAACAUGAGGAUCACCCAUGUAAAUUAAUGUUAUGAGGAUAUGAUUUGGUUA |  |  | 26.1 | 147 |
